Calls of active or inactive are those of the source.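 How the source made its calls: active means cAMP rise above 50% of the positive control response, mean of two replicates; inactive means cAMP rise at or below 50% of control.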
Tested on: human washed platelets, cAMP competitive ELISA, 5 min
Experiment: platelet cAMP elevation by compounds, confirmation, counter-screen for platelet activation inhibitor project, cell-based, competitive ELISA, PGE1 reference (AID 2645)
Conditions: at 10 µM; active compounds read high
Outline: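 Test system: washed donor platelets; doses: 10 µM, single dose; timing: 5 min compound treatment; signal: competitive cAMP ELISA, platelet lysates, 0.5% Triton X-100, 0.1 M HCl; benchmarks: PGE1 1 µM high, DMSO 0.3% neutral; replicates: duplicates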

Structure (SMILES) | cAMP induction, % of PGE1
CCC(CC)=N/N=C/c1c(O)n(CC)c2cc(C3=NNC(=O)CC3)ccc12 | 109%
C/C(=N/NC(=O)C1CCCC1)c1ccc(NC(=O)C(F)(F)F)cc1 | -25% (inactive)
COc1cc2c(cc1OC)/C(=C/C(=O)c1ccc(NC(C)=O)cc1)NCC2 | 67.8%
COc1cc2c(cc1OC)-c1cc(Nc3ccccc3C)nc(=O)n1CC2 | 638%
COc1ccccc1C(=O)Nc1c[nH]c(=O)[nH]c1=O | 97.7%
Cc1[nH]c(=O)c(C#N)c(C)c1CSc1ncccn1 | 55.4%
COc1cc2c(cc1OC)-c1cc(Nc3ccc(F)cc3)nc(=O)n1CC2 | 210%
COc1cc2c(cc1OC)-c1cc(N3CCc4ccccc43)nc(=O)n1CC2 | 74.8%
Cc1ccc(-n2c(N)c(C#N)c(-c3ccccc3)c(C#N)c2=O)cc1 | -16.7% (inactive)
COc1ccc(/C=N/N(C)c2cc(=O)n(C)c(=O)[nH]2)cc1OC | 136%
COC(=O)CS(=O)(=O)c1ccc2c(c1)CC(=O)N2 | 57.2%
COc1cc2c(cc1OC)-c1cc(N3CCCCCC3)nc(=O)n1CC2 | 83.7%
CCOc1cc(/C=N/NC(N)=O)cc(Br)c1OCC(=O)Nc1ccccc1C | 155%
O=c1[nH]c2c(s1)C=Nc1ccccc1N2 | 163%
O=C(Nc1cccc(NC(=O)c2ccccc2Cl)c1)c1ccco1 | -18.7% (inactive)
COc1ccccc1-n1cc(-c2ccc(Cl)cc2)[nH]c1=O | 32.2% (inactive)
